# Data published in ChEMBL document CHEMBL1155540, “The discovery and SAR of indoline-3-carboxamides--a new series of 5-HT6 antagonists” (Bioorg Med Chem Lett, 2010).
# How the values were obtained:
# [1] = target: 5-hydroxytryptamine receptor 6 (Homo sapiens, UniProt P50406); test: Displacement of [3H]LSD from human 5HT6 receptor expressed in CHO cells
# [2] = Intrinsic clearance in human liver microsome measured per mg of protein; format: ADME; details: liver microsomes
# [3] = Elimination half life in Wistar rat at 1 mg/kg, iv; format: ADME, organism-based; design: dose 1 mg/kg, route intravenous; details: in vivo, read-out: beta t1/2 (converted)
# Method in brief: (§1)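 Male Wistar rats dosed 1 mg/kg iv or 10 mg/kg po; vehicle 5% DMA / 95% saline. Plasma pharmacokinetic parameters derived and given as mean with SD.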
# [4] = Intrinsic clearance in rat liver microsome measured per mg of protein; format: ADME; details: liver microsomes
# [5] = tested on: Hepatocyte; test: Intrinsic clearance in human hepatocytes; format: ADME, cell-based, Liver
# [6] = Plasma protein binding in rat; details: read-out: PPB (converted)
# [7] = Oral bioavailability in Wistar rat at 10 mg/kg; format: ADME, organism-based; details: in vivo
# Method in brief: as §1
# [8] = tested on: Hepatocyte; test: Intrinsic clearance in rat hepatocytes; format: ADME, cell-based, Liver
# [9] = species on record: Homo sapiens; test: Plasma protein binding in human; details: read-out: PPB (converted)
# [10] = Volume of distribution at steady state in Wistar rat at 1 mg/kg, iv; format: ADME, organism-based; design: dose 1 mg/kg, route intravenous; details: in vivo, read-out: Vdss
# Method in brief: as §1
# [11] = target: Voltage-gated inwardly rectifying potassium channel KCNH2 (Homo sapiens, UniProt Q12809); test: Displacement of [3H]dofetolide from human ERG channel in HEK293 cells; format: cell-based
# Method in brief: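 Affinity for cardiac K+ channel determined by displacement of tritiated dofetolide in membrane homogenate from HEK-293 cells expressing hERG channel; reported as pKi.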
# [12] = Permeability from basolateral to apical side of the human Caco-2 membrane; format: ADME, cell-based; details: read-out: permeability
# [13] = Permeability from apical to basolateral side of the human Caco-2 membrane; format: ADME, cell-based; details: read-out: permeability
# [14] = Clearance in Wistar rat at 1 mg/kg, iv; format: ADME, organism-based; design: dose 1 mg/kg, route intravenous; details: in vivo
# Method in brief: as §1
# Chain of 5-hydroxytryptamine receptor 6 (P50406 whole entry): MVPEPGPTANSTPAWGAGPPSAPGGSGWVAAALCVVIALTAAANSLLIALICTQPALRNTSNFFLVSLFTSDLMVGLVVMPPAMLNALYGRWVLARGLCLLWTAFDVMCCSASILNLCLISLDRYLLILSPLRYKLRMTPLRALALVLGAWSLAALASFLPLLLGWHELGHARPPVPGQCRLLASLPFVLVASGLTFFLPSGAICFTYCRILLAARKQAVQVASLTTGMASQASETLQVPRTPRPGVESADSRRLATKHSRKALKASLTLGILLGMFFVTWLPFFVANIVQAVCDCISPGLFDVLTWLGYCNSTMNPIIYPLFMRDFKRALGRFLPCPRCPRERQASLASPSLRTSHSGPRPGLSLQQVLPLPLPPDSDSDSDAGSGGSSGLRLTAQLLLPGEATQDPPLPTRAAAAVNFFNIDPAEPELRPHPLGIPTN
# Chain of Voltage-gated inwardly rectifying potassium channel KCNH2 (Q12809 whole entry): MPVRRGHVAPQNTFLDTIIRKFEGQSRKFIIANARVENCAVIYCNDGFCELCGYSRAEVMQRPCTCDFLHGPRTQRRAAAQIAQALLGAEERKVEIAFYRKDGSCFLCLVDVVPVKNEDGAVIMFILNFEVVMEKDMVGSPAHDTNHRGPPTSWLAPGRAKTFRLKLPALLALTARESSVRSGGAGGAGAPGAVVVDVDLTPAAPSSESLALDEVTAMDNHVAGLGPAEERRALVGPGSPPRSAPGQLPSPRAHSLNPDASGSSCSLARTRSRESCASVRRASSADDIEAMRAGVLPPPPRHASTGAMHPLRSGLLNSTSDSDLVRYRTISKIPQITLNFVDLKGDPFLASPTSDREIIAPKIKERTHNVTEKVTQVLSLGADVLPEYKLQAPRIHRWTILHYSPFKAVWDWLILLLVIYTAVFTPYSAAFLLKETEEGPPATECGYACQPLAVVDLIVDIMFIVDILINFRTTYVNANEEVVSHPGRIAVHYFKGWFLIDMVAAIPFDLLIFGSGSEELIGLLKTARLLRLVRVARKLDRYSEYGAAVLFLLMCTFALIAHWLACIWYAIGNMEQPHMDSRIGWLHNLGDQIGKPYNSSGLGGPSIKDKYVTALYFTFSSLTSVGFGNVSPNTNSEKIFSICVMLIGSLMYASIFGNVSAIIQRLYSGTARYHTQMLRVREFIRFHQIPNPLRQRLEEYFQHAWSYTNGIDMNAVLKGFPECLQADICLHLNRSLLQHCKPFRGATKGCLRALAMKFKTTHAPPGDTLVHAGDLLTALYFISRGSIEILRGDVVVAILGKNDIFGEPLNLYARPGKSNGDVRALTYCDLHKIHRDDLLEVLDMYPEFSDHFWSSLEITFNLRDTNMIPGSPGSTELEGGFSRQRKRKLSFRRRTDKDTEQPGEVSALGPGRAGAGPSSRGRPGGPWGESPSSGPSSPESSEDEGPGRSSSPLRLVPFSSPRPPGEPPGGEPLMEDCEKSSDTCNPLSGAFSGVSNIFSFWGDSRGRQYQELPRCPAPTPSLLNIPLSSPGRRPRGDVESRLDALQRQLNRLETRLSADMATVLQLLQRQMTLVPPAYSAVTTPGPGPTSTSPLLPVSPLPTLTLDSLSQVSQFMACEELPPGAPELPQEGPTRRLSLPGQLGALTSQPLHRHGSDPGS
Compound,Ki [1] [nM],other results
CN1CCC(N(C)C(=O)C2CN(S(=O)(=O)c3cccc4nsnc34)c3ccccc32)CC1 (racemic),126,–
CN1CCC(N(C)C(=O)C2CN(S(=O)(=O)c3cccs3)c3ccccc32)CC1 (racemic),316,–
COc1ccc(S(=O)(=O)N2CC(C(=O)NCCCN3CCOCC3)c3ccccc32)c2ccccc12 (racemic),31.6,–
COc1ccc(S(=O)(=O)N2CC(C(=O)NC3CCN(Cc4ccccc4)CC3)c3ccccc32)c2ccccc12 (racemic),50.1,–
COc1cccc(N2CCN(C(=O)C3CN(S(=O)(=O)c4ccc(OC)c5ccccc45)c4ccccc43)CC2)c1 (racemic),63.1,–
CN1CCC(N(C)C(=O)C2CN(S(=O)(=O)c3ccc4ccccc4c3)c3ccccc32)CC1 (racemic),25.1,–
CN1CCC(N(C)C(=O)C2CN(S(=O)(=O)c3ccc(-c4ccccc4)cc3)c3ccccc32)CC1 (racemic),126,–
CCN(CC)CCCNC(=O)C1CN(S(=O)(=O)c2ccc(OC)c3ccccc23)c2ccccc21 (racemic),79.4,–
CCN(CC)CCNC(=O)C1CN(S(=O)(=O)c2ccc(OC)c3ccccc23)c2ccccc21 (racemic),20,–
COc1ccc(S(=O)(=O)N2CC(C(=O)N3CC(N)C3)c3ccccc32)c2ccccc12 (racemic),158,–
COc1ccc(S(=O)(=O)N2CC(C(=O)NCCCn3ccnc3)c3ccccc32)c2ccccc12 (racemic),79.4,–
CN1CCC(N(C)C(=O)C2CN(S(=O)(=O)c3ccc(OC(F)(F)F)cc3)c3ccccc32)CC1 (racemic),20,–
COc1ccc(S(=O)(=O)N2CC(C(=O)N3CCNCC3)c3ccccc32)c2ccccc12 (racemic),7.94,–
Cc1cnc2c(S(=O)(=O)N3CC(C(=O)N(C)C4CCN(C)CC4)c4ccccc43)cccc2c1 (racemic),316,–
COc1ccc(S(=O)(=O)N2C[C@H](C(=O)N3CCCNCC3)c3ccccc32)c2ccccc12,–,microsomal CLint [2]: 69 µL/min/mg; half-life [3]: 114 min; microsomal CLint [4]: 105 µL/min/mg; CL [5]: 7 µL/min; fraction unbound [6]: 0.029; bioavailability [7]: 23.5%; CL [8]: 11 µL/min; fraction unbound [9]: 0.006; Vd [10]: 1.9 L/kg; Ki [11]: 1260 nM; Papp B→A [12]: 4.7 ×10⁻⁶ cm/s; Papp A→B [13]: < 2.2 ×10⁻⁶ cm/s; clearance [14]: 16.5 mL/min/kg
COc1ccc(S(=O)(=O)N2CC(C(=O)N(C)C3CCN(C)CC3)c3ccccc32)c(C)c1C (racemic),100,–
CN1CCC(N(C)C(=O)C2CN(S(=O)(=O)c3cccc4c(Cl)cccc34)c3ccccc32)CC1 (racemic),5.01,–
COc1cc(C)c(S(=O)(=O)N2CC(C(=O)N(C)C3CCN(C)CC3)c3ccccc32)c(C)c1C (racemic),100,–
CN1CCC(N(C)C(=O)C2CN(S(=O)(=O)c3cccc4ccccc34)c3ccccc32)CC1 (racemic),31.6,–
Cc1c(S(=O)(=O)N2CC(C(=O)N(C)C3CCN(C)CC3)c3ccccc32)sc2ccc(Cl)cc12 (racemic),63.1,–
COc1ccc(S(=O)(=O)N2CC(C(=O)N3CCCNCC3)c3ccccc32)c2ccccc12 (racemic),1.26,–
CN1CCC(N(C)C(=O)C2CN(S(=O)(=O)c3cccc(-c4ccccc4)c3)c3ccccc32)CC1 (racemic),31.6,–
CN1CCC(N(C)C(=O)C2CN(S(=O)(=O)c3ccc4c(c3)OCCO4)c3ccccc32)CC1 (racemic),50.1,–
CN1CCC(N(C)C(=O)C2CN(S(=O)(=O)c3ccc(C(F)(F)F)cc3)c3ccccc32)CC1 (racemic),25.1,–
CN1CCC(N(C)C(=O)C2CN(S(=O)(=O)c3ccccc3)c3ccccc32)CC1 (racemic),316,–
COc1ccc(S(=O)(=O)N2CC(C(=O)NC3CC4CCC(C3)N4C)c3ccccc32)c2ccccc12 (racemic),31.6,–
COc1ccc(S(=O)(=O)N2CC(C(=O)N(C)C3CCN(C)CC3)c3ccccc32)c2ccccc12 (racemic),7.94,–
CN1CCC(N(C)C(=O)C2CN(S(=O)(=O)c3cccc(C(F)(F)F)c3)c3ccccc32)CC1 (racemic),25.1,–
COc1ccc(S(=O)(=O)N2CC(C(=O)N3CC(CN)C3)c3ccccc32)c2ccccc12 (racemic),79.4,–
COc1ccc(S(=O)(=O)N2CC(C(=O)NC3CCN(C)CC3)c3ccccc32)c2ccccc12 (racemic),25.1,–
